SR-BI uptake up = enhances SR-BI lipid uptake from DiI-HDL | CHO ldlA[mSR-BI] cells, DiI-HDL uptake fluorescence, 3 h; 100 = double the neutral-control signal | AID 504775 | activation, % at 12.5 µM | hit rate 0.096% among 320,000;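 active = mean replicate activation of at least 60% and every replicate at or above 60%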
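System: CHO ldlA[mSR-BI] cells / Medium: HEPES-buffered (25 mM, pH 7.4) F12 plus 0.5% BSA / Probe or stimulus: labelled HDL, 10 µg/mL / Doses: single compound concentration, delivered by pin transfer / Schedule: 3 h, 37 °C / Measured by: DiI fluorescence, bottom read / Measure: cell-associated DiI fluorescence as measure of HDL uptake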
HIF act = HIF pathway transcriptional activation; U2OS HRE-luciferase reporter, luminescence; normalized: DMSO 0%, desferrioxamine 100%; activation, % at 7.5 µM (by protocol); hit rate 0.32% among 300,000; AID 1910;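 active = mean activation of at least 10% of the iron chelator positive control signal, with at least half of replicates also reaching 10%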
SR-BI HDL uptake = blocks mouse SR-BI lipid uptake from DiI-HDL; Q61009; ldlA[mSR-BI] CHO cells, DiI-HDL uptake fluorescence, 3 h; inhibition, % at 12.5 µM; hit rate 0.96% among 320,000;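 active = mean replicate inhibition of at least 70% and a set share of replicates each scoring 70 or more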
Target sequence (Q61009 whole entry, looked up): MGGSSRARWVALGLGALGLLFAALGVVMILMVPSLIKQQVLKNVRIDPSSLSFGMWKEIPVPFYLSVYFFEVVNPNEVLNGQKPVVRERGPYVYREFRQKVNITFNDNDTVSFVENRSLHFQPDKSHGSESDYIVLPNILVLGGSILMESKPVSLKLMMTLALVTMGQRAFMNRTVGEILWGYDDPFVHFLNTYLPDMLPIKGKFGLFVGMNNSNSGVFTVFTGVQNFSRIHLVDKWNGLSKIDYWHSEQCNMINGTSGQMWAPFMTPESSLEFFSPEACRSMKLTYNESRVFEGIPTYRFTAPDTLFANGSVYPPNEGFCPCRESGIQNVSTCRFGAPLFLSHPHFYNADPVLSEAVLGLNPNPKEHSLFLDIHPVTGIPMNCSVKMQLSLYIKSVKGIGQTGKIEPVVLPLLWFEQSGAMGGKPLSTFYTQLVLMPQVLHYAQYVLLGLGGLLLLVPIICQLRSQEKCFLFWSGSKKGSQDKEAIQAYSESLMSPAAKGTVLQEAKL
AHR activator = activators of human aryl hydrocarbon receptor; activation, % at 5 µM; P35869; AID 2796; AHR-responsive luciferase reporter cells, luminescence; hit rate 2.5% among 320,000; in the data active = activation above about 47%
GAA850 FXN act = activators of GAA850 frataxin (FXN) promoter; HEK293 lucGAA850 FXN promoter luciferase reporter, 24 h; percent of 10 µM SAHA response; activation, % at 6 µM; hit rate 0.56% among 360,000;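 active = activation above the average of all compounds screened plus 3 SD, cutoff fixed separately per campaign, cut at about 7.5% in these data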
ABCB6 inh 2 = human ABCB6 transporter inhibition; Q9NP58; K562-ABCB6 porphyrin accumulation, flow cytometry, 1 h; active compounds read low; fluorescence ratio to DMSO, % at 10 µM; hit rate 0.19% among 360,000;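 active = fluorescence ratio to DMSO below 75%, the collection mean minus 3 SD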;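 note: signal is porphyrin accumulated inside mitochondria; lower ratio means ABCB6 inhibition with less porphyrin fluorescence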
Of the large screens only hits and unclear results are named; the others gave an inactive call. Most compounds without a hit are left out; they make up all but 3.9% or so of the library.

Cc1nc2c(-c3ccc(F)cc3)c(C)[nH]n2c(=O)c1Cl	none
Cc1cc(C)n2nc(-c3sccc3-n3c(C)ccc3C)cc2n1	AHR activator 52 (no result: HIF act)
CCCc1cc(=O)oc2cc(OCC(=O)N3CCN(C(=O)C4COc5ccccc5O4)CC3)ccc12 (centres undefined)	SR-BI HDL uptake 87
Cn1c(C(=O)O)cc2cc(F)ccc21	AHR activator 54
COC(=O)Cc1ccc(NC(=S)NCCO)cc1	none
O=c1oc2ccc3ccccc3c2cc1-c1nnc(-c2ccccc2)o1	none
CCCCOP(=O)(c1ccc(N(C)C)cc1)C(O)c1ccc(N(C)C)cc1 (centres undefined)	none
COc1ccc2[nH]c3c(NCc4ccco4)ncnc3c2c1	AHR activator 71.2 (no result: SR-BI uptake up, SR-BI HDL uptake, GAA850 FXN act, ABCB6 inh 2)
Cc1ccccc1NC(=O)c1nc(S(C)(=O)=O)ncc1Cl	GAA850 FXN act 18
CCOc1ccc(Nc2nc(NCc3ccco3)nc(N)c2[N+](=O)[O-])cc1	none
COc1ccc(C)cc1-n1c(SCC(=O)NCC2CCCO2)nc2c([nH]c3ccccc32)c1=O (centres undefined)	AHR activator 67.2
Cc1ccc(NC(=O)CC2S/C(=N/c3nccs3)N(C)C2=O)cc1C (centres undefined)	AHR activator 52.5
O=C(Cn1ccsc1=NC(=O)C(F)(F)F)c1ccccc1	none
CCn1nc(C)c(NC(=O)/C=C/c2cnn(C)c2C)c1C	none
CC(C)C1C(=O)N(Cc2cn(CCC3OCCCO3)nn2)CCS(=O)(=O)N1Cc1ccc(-c2ccc(Cl)nc2)cc1 (centres undefined)	none (no result: SR-BI uptake up, HIF act, SR-BI HDL uptake, AHR activator)
Cc1ccc(-c2nc(Nc3ccc(O)cc3)c3ccccc3n2)cc1	SR-BI HDL uptake 107, AHR activator 54
CNc1nc(N)c([N+](=O)[O-])c(Nc2cccc(Cl)c2)n1	AHR activator 58 (no result: SR-BI uptake up, SR-BI HDL uptake)
CCn1c(=N)n(CC(=O)c2ccc(Br)s2)c2ccccc21	AHR activator 48 (no result: SR-BI uptake up, SR-BI HDL uptake)
O=C(N/N=C/C1CC2CCC1C2)C1CC1 (centres undefined)	none
COc1ccc(C)cc1NCc1cc(=O)oc2cc(-c3ccccc3)c(O)cc12	AHR activator 49
O=C(Cn1nnc(-c2ccccc2)n1)NNC(=O)c1cccc([N+](=O)[O-])c1	none (no result: SR-BI uptake up, SR-BI HDL uptake)
Cc1ccc(C(C)C)c(OCc2ccc(C(=O)N/N=C/c3cccc(O)c3O)cc2)c1	HIF act 70.0, SR-BI HDL uptake 136.1
Cc1nc(NC(=O)C2CC2)sc1C(=O)Nc1ccccc1	none
Cc1ccccc1Nc1nc(NCc2ccco2)c2ccccc2n1	none
CON(C)C(=O)/C=C/CCCCNC(=O)OC(C)(C)C	SR-BI uptake up 63 (no result: HIF act)
COc1ccc(C(=O)NC(=S)Nc2cccnc2)cc1[N+](=O)[O-]	AHR activator 59.0
COc1ccc(C(=O)NC(=S)NCc2cccnc2)cc1Br	AHR activator 50.8
COc1ccc(OC)c(CNc2ccc([N+](=O)[O-])cc2C)c1	none
CN(C)/C=C(/C#N)C(=O)c1cccc(Oc2ccc(C(C)(C)C)cc2)c1	SR-BI HDL uptake 71
CC(C)(C)c1cc[n+](C2=C([O-])c3ccccc3C(=O)/C2=N\S(=O)(=O)c2ccccc2)cc1	none (no result: SR-BI uptake up, SR-BI HDL uptake)
COc1cc2ccccc2cc1C(=O)NC(=S)Nc1ccc(C(=O)O)cc1	AHR activator 52
COc1ccc(CNC(=O)C2CC(C)=C(C)CC2C(=O)O)cc1 (centres undefined)	none
O=C(N/N=C/c1ccc2c(c1)OCO2)c1cccnc1	AHR activator 55 (no result: SR-BI uptake up, SR-BI HDL uptake)
O=[N+]([O-])c1ccc(-c2nc(Nc3cccc(O)c3)c3ccccc3n2)cc1	SR-BI HDL uptake 72
COc1cc2c(cc1OC)CN(c1ccc3ccccc3n1)CC2	SR-BI HDL uptake 76
O=[N+]([O-])c1ccccc1S(=O)(=O)Nc1ccc(S(=O)(=O)N2CCOCC2)cc1	none
COc1ccc(/C=C/C(=O)NCC(=O)N/N=C/c2cc(Br)ccc2OCc2ccccc2)cc1	SR-BI HDL uptake 79.0
CCn1nc(NC(=O)C2CCCO2)c2cc3cc(C)ccc3nc21 (centres undefined)	AHR activator 67
COC(=O)C1=C(C)N(Cc2cccnc2)C(=O)/C1=C\c1cccs1	none (no result: SR-BI uptake up, SR-BI HDL uptake, GAA850 FXN act, ABCB6 inh 2)
COCCNC(=S)Nc1cccc2cnccc12	none
CCOc1ccccc1C(=O)NC(C)c1ccc(-n2ccnc2)cc1 (centres undefined)	AHR activator 65
O=C(N/N=C/c1ccco1)c1cc(=O)[nH]c2ccccc12	none
COc1cccc(CC(=O)Nc2ccccc2C(=O)N2CCOCC2)c1	SR-BI uptake up 71.3
COc1cccc(-c2cc3nc(-c4ccccc4)cc(N4CCCC(O)C4)n3n2)c1 (centres undefined)	AHR activator 74
COC(=O)C1=C(C)NC(=O)NC1c1ccc(N2CCC(c3ccccc3)=N2)cc1 (centres undefined)	SR-BI HDL uptake 78
CC(=O)Nc1cc(-c2ccccc2)nn1Cc1ccc(Cl)cc1	none
CCCOc1ccc(-c2c(C(=O)N/N=C/c3ccccc3)nnn2-c2nonc2N)cc1	SR-BI HDL uptake 77
COc1ccc(OC)c(C(=O)CSc2nnc(Cc3cccs3)n2CCc2ccccc2)c1	AHR activator 59
CC(C)C[C@@H](CN1CCCC1CN1C(=S)NC[C@@H]1Cc1ccc(O)cc1)N1C[C@H](Cc2ccc(O)cc2)N(CCc2ccccc2)C1=S (some centres undefined)	SR-BI uptake up 177.2 (no result: HIF act, AHR activator)
CCOC(=O)C1CCN(C(=O)CSc2nccc(C)n2)CC1	none
O=C(Nc1ccc(N2CCOCC2)cc1)c1ccc(Cl)nc1	AHR activator 73.1
COc1ccc(C)cc1NC(=O)c1cc(S(=O)(=O)N2CCCC2)cn1C	none
Cc1nc(-n2[nH]c3c(c2=O)CCCC3)[nH]c(=O)c1Cc1ccccc1	HIF act 12
O=C(NNC(=S)NC1CCCCC1)c1ccccc1O	SR-BI HDL uptake 118
CCc1ccccc1NC(=O)CN(C)C(=O)CSc1nn(-c2ccc(F)cc2)c(=S)s1	none
Cn1c(CN2CCN(C(=O)c3ccccc3Cl)CC2)nc2cc([N+](=O)[O-])ccc21	none
Cc1cc(C(=O)NC(=S)Nc2ccccc2N2CCCC2)ccc1[N+](=O)[O-]	AHR activator 49.7
Cc1nc(SCc2ccccc2)c([N+](=O)[O-])[nH]1	none
CCOc1cccc(C(=O)Nc2ccc(N(CC)CC)cc2)c1	none
CC(C)c1ccc(NC(=O)c2snc3ccc(Cl)cc23)cc1	AHR activator 55
COc1ccc(/C=N/n2cnnc2SCCO)cc1OC	none
CC(C)(C)c1cc[n+](/C(C(=S)Nc2ccccc2F)=C(/[O-])c2ccc3c(c2)OCCO3)cc1	none
O=C(Nc1ccccc1)Nc1nc(-c2ccc(F)cc2)cs1	none
CC(=O)c1ccc(C(=O)N(C)C2CCCN(Cc3ccccc3F)C2)s1 (centres undefined)	none
O=c1[nH]c2ccc(NCc3ccccc3OCc3ccc(Cl)cc3)cc2[nH]1	SR-BI HDL uptake 72
O=C(Nc1ccnc(-c2cccnc2)n1)c1cccc(Cl)c1Cl	none
C=CCn1c2ccccc2c2nnc(SCN3C(=O)c4ccccc4C3=O)nc21	AHR activator 78.3

Source: PubChem BioAssay
